Experimental data reported in ChEMBL document CHEMBL1124955, “2-substituted-1-naphthols as potent 5-lipoxygenase inhibitors with topical antiinflammatory activity” (J Med Chem, 1990).

Key:
[1] = molecular target: T1, Polyunsaturated fatty acid 5-lipoxygenase (Rattus norvegicus, UniProt P12527); assay: Ability to inhibit 5-lipoxygenase by using a crude preparation of the cytosolic enzyme from the rat basophilic leukemia (RBL-1) cell line; type: cell-based
T1 sequence (P12527 whole entry): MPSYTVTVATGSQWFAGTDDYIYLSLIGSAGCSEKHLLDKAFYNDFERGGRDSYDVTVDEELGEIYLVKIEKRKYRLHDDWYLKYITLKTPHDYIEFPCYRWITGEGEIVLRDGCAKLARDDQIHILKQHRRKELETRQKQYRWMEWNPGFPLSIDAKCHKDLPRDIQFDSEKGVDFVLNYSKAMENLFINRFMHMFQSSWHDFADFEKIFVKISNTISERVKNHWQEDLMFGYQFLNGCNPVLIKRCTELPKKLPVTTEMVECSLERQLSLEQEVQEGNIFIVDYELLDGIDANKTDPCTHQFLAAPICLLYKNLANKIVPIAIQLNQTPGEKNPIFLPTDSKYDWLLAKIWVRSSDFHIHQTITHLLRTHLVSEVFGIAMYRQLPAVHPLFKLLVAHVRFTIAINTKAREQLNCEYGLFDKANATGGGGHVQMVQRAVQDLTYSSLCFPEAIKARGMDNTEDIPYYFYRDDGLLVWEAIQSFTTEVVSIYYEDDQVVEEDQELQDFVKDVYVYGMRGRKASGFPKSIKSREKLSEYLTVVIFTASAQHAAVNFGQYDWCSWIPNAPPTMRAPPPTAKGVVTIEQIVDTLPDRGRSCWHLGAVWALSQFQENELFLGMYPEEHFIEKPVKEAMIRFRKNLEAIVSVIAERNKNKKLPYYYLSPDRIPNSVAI
Summary of the method: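 Crude cytosolic enzyme (supernatant) from RBL-1 cells, amount giving net 3300–3800 dpm 5-HETE (9–20 μg cell protein/assay). Enzyme is preincubated 5 min at 37 °C, pH 7.0, with compound (in 5% DMSO/Tris pH 8.5) in phosphate buffer with EDTA, gelatin, glutathione, CaCl2 and 0.012 mM indomethacin. Reaction is started with 0.042 mM final [14C]arachidonic acid and stopped by freezing after 2 min.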

Mus musculus = assay: Percentage inhibition of the mouse arachidonic acid induced ear edema assay (AA) at a dose of 100 ug/ear; type: functional
Summary of the method: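 Groups of 10 male CF1 mice (18–20 g). Compound in acetone is applied topically to both ears just before 1 mg arachidonic acid in acetone is applied to one ear; the other ear serves as control. Mice are killed 60 min later and 6-mm ear punches weighed; swelling is the weight difference. %Inhibition = [(C−T)/C]×100, with Student's t test.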

Cyclooxygenase = molecular target: T2, Cyclooxygenase (Bos taurus, UniProt O62664+O62698); assay: In vitro inhibition of Prostaglandin G/H synthase in BSV cell line.; type: cell-based
T2 sequence (O62664 whole entry): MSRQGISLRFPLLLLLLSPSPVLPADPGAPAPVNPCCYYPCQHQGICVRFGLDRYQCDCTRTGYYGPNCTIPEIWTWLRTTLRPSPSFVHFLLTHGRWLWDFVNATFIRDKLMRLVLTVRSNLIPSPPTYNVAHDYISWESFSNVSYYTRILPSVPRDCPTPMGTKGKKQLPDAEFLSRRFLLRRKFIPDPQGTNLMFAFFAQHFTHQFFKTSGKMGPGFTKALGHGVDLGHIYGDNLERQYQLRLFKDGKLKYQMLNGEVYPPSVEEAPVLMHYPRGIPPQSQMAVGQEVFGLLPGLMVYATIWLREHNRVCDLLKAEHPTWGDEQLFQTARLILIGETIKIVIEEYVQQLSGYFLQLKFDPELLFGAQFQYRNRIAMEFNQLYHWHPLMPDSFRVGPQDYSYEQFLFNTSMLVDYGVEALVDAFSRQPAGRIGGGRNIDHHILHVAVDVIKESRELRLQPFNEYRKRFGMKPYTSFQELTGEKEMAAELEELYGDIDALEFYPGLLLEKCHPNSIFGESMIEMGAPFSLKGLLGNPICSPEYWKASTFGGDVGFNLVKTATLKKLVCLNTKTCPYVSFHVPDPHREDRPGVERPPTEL
T2 sequence (O62698 whole entry): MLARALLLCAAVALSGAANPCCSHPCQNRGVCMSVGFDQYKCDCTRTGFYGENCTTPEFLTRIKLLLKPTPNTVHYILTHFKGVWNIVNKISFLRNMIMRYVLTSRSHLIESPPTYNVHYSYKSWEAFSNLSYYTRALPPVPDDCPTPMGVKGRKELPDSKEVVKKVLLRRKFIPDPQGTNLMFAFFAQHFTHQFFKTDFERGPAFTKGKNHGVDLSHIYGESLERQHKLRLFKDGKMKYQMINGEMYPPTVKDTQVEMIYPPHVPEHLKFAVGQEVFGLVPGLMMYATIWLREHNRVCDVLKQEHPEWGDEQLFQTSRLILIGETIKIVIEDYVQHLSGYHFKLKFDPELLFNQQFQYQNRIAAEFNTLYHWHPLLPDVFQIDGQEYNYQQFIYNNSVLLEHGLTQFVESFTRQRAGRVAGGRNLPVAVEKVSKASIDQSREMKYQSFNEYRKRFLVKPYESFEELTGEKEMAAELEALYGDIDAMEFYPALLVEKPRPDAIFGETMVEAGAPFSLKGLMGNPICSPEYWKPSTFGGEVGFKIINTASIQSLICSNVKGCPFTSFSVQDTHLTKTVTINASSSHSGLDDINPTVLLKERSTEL

SMILES	IC50 [1]	Inhibition (Mus musculus)	IC50 (Cyclooxygenase)
CCOc1ccccc1Cc1ccc2ccccc2c1O	570 nM	51%	
COc1ccc2c(O)c(Cc3ccccc3)ccc2c1	1900 nM	76%	
CS(=O)(=O)c1cc(Cc2ccccc2)c(O)c2ccccc12	40000 nM	15%	
Oc1cc2ccccc2cc1Cc1ccccc1	7200 nM	33%	35000 nM
Cc1ccccc1Cc1ccc2ccccc2c1O	120 nM	66%	
COc1ccc2ccc(Cc3ccccc3)c(O)c2c1	3500 nM	52%	
CS(=O)(=O)c1ccc(Cc2ccc3ccccc3c2O)cc1	240 nM	0%	
Cl.Nc1c(Cc2ccccc2)ccc2ccccc12	9100 nM	35%	18000 nM
Oc1c(Cc2ccc(Cl)cc2)ccc2ccccc12	39 nM	66%	
CC(C)(C)c1ccc2ccccc2c1O	180 nM	67%	37000 nM
CC(=O)Oc1c(Cc2ccccc2)ccc2ccccc12		63%	240000 nM
Oc1c(Cc2ccc(OCc3ccccc3)cc2)ccc2ccccc12	72 nM	12%	
O=C(O)c1cc(Cc2ccccc2)c(O)c2ccccc12	5800 nM	3%	
Oc1c(Cc2ccc(F)cc2)ccc2ccccc12	130 nM	76%	
Oc1c(CCc2ccccc2)ccc2ccccc12	140 nM	69%	
Oc1c(Cc2cccnc2)ccc2ccccc12	230 nM	46%	
O=C(c1ccccc1)c1cc(Cc2ccccc2)c(O)c2ccccc12	54 nM	41%	
O=[N+]([O-])c1ccc(Cc2ccc3ccccc3c2O)cc1	48 nM	58%	
COc1ccc(Cc2ccc3ccccc3c2O)cc1	75 nM	85%	
Cn1cccc1Cc1ccc2ccccc2c1O	140 nM	72%	
Oc1ccc(Cc2ccccc2)c2ccccc12	820 nM	42%	5900 nM

SMILES	IC50 [1]	Inhibition (Mus musculus)	IC50 (Cyclooxygenase)
Cc1ccc(Cc2ccc3ccccc3c2O)cc1	24 nM	79%	
OC(c1ccccc1)c1ccc2ccccc2c1 (centres undefined)	40000 nM	16%	
Cc1cc(C)c2ccc(Cc3ccccc3)c(O)c2c1	62 nM	44%	
CN(C)c1ccc(Cc2ccc3ccccc3c2O)cc1	140 nM	67%	
COc1cccc2c(O)c(Cc3ccccc3)ccc12	100 nM	69%	
Oc1c(Cc2ccccc2)cccc1Cc1ccccc1	8800 nM	21%	52000 nM
Oc1cccc2ccccc12 [1-NAPHTHOL]	3600 nM	59%	2000 nM
Oc1c(Cc2ccc(Br)cc2)ccc2ccccc12	68 nM	50%	
Oc1c(Cc2ccc3c(c2)OCO3)ccc2ccccc12	40 nM	78%	
CCOC(=O)c1cc(Cc2ccccc2)c(O)c2ccccc12	160 nM	16%	
CCOC(=O)/C=C/c1ccc2ccccc2c1O	45 nM	0%	11000 nM
Oc1c(Cc2ccccc2)cc(Br)c2ccccc12	77 nM	33%	
Cc1ccc(C)c2c(O)c(Cc3ccccc3)ccc12	120 nM	52%	
CSc1ccc(Cc2ccc3ccccc3c2O)cc1	48 nM	76%	
Oc1cc(Cc2ccccc2)cc2ccccc12	690 nM	28%	2700 nM
COc1cccc(Cc2ccc3ccccc3c2O)c1	110 nM	72%	
Oc1c(Cc2cccs2)ccc2ccccc12	60 nM	84%	
Oc1c(Cc2ccncc2)ccc2ccccc12	140 nM	62%	
COc1cc2ccc(Cc3ccccc3)c(O)c2cc1OC	1700 nM	33%	
O=[N+]([O-])c1cc(Cc2ccccc2)c(O)c2ccccc12	48000 nM	28%	
CCOc1ccc(Cc2ccc3ccccc3c2O)cc1	62 nM	68%	

SMILES	IC50 [1]	Inhibition (Mus musculus)	IC50 (Cyclooxygenase)
Cn1ccnc1Cc1ccc2ccccc2c1O	3500 nM	9%	
Oc1c(Cc2ccc3ccccc3c2)ccc2ccccc12	58 nM	52%	
Oc1c(Cc2cccc(Br)c2)ccc2ccccc12	88 nM	55%	
CC(=O)c1cc(Cc2ccccc2)c(O)c2ccccc12	510 nM	16%	
Oc1c(Cc2ccccc2)cc(-c2ccccc2)c2ccccc12	56 nM	26%	
CC(c1ccccc1)c1ccc2ccccc2c1O (centres undefined)	70 nM	45%	8700 nM
NS(=O)(=O)c1cc(Cc2ccccc2)c(O)c2ccccc12	9400 nM	3%	
Cc1ccc2ccccc2c1O	130 nM	73%	3000 nM
CCOC(=O)CCc1ccc2ccccc2c1O	58 nM	69%	13000 nM
COc1cc(Cc2ccccc2)c(O)c2ccccc12	31 nM	69%	
Oc1c(Cc2cccc(Cl)c2)ccc2ccccc12	52 nM	67%	
Oc1c(Cc2cccc(Oc3ccccc3)c2)ccc2ccccc12	83 nM	60%	
COc1ccc(Cc2ccc3ccccc3c2O)cc1OC	51 nM	60%	
Oc1c(Cc2ccc(Cl)c(Cl)c2)ccc2ccccc12	180 nM	58%	
CC(Cc1ccc(O)c(O)c1)C(C)Cc1ccc(O)c(O)c1 (centres undefined) [NORDIHYDROGUAIARETIC ACID]		25%	14000 nM
Oc1c(Cc2cccc(C(F)(F)F)c2)ccc2ccccc12	270 nM	67%	
Oc1c(Cc2ccccn2)ccc2ccccc12	390 nM	56%	
Cc1cc(Cc2ccccc2)c(O)c2ccccc12	20 nM	62%	
Oc1c(Cc2ccco2)ccc2ccccc12	37 nM	84%	
Oc1c(/C=C\c2ccccc2)ccc2ccccc12	160 nM	65%	13000 nM
O=C(O)CCCCc1ccc2ccccc2c1O	4200 nM	9%	720000 nM
